# Measured values from ChEMBL document CHEMBL1145501, “Effect of macrolide usage on emergence of erythromycin-resistant Campylobacter isolates in chickens” (2007).
# Active and inactive are the calls of the source. The rule behind the calls is not given here.
# Key:
# [1] = system: Campylobacter jejuni; test: Antimicrobial activity against Campylobacter jejuni 700819 by agar dilution method; assay type: functional
# Summary of the method: (§1)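 Erythromycin MIC by agar dilution per CLSI (formerly NCCLS). Strains were grown on Mueller-Hinton agar or in MH broth at 42°C under microaerobic conditions. MH media were supplemented with various amounts of Ery.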
# [2] = system: Campylobacter jejuni; test: Antimicrobial activity against Campylobacter jejuni 700819 with cmeB mutation by agar dilution method; assay type: functional
# Summary of the method: (§2)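 cmeB knockouts were made by biphasic natural transformation, using genomic DNA of 11168B (cmeB::kan) as donor. Transformants were selected on 30 μg/ml kanamycin and the insertion confirmed by PCR. The isogenic mutants were then MIC-tested by agar dilution on MH medium at 42°C under microaerobic conditions.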
# [3] = system: Campylobacter jejuni; test: Antimicrobial activity against Campylobacter jejuni S3B by agar dilution method; assay type: functional; summary of the method: as §1
# [4] = system: Campylobacter jejuni; test: Antimicrobial activity against Campylobacter jejuni S3B with cmeB mutation by agar dilution method; assay type: functional; summary of the method: as §2
# [5] = system: Campylobacter coli; test: Antimicrobial activity against Campylobacter coli RN14B by agar dilution method; assay type: functional; summary of the method: as §1
# [6] = system: Campylobacter coli; test: Antimicrobial activity against Campylobacter coli RN14B with cmeB mutation by agar dilution method; assay type: functional; summary of the method: as §2
# [7] = system: Campylobacter coli; test: Antimicrobial activity against Campylobacter coli MR32D by agar dilution method; assay type: functional; summary of the method: as §1
# [8] = system: Campylobacter coli; test: Antimicrobial activity against Campylobacter coli AW-II-35 by agar dilution method; assay type: functional
# Summary of the method: (§3)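 MIC by CLSI agar dilution. Campylobacter was grown on Mueller-Hinton medium at 42°C under microaerobic conditions. Ery-resistant mutants were selected either in vitro, by plating late-log antibiotic-free broth cultures on MH agar with 2, 4 or 8 μg/ml Ery for 2 days, or from tylosin-exposed chickens.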
# [9] = system: Campylobacter jejuni; test: Antimicrobial activity against Campylobacter jejuni S3BE2-2 mutant by agar dilution method; assay type: functional; summary of the method: as §3
# [10] = system: Campylobacter jejuni; test: Antimicrobial activity against Campylobacter jejuni S3BE2-2 mutant with cmeB mutation by agar dilution method; assay type: functional; summary of the method: as §2
# [11] = system: Campylobacter jejuni; test: Antimicrobial activity against Campylobacter jejuni S3BE4-1 mutant by agar dilution method; assay type: functional; summary of the method: as §3
# [12] = system: Campylobacter jejuni; test: Antimicrobial activity against Campylobacter jejuni S3BE4-2 mutant by agar dilution method; assay type: functional; summary of the method: as §3
# [13] = system: Campylobacter jejuni; test: Antimicrobial activity against Campylobacter jejuni S3BE4-3 mutant by agar dilution method; assay type: functional; summary of the method: as §3
# [14] = system: Campylobacter jejuni; test: Antimicrobial activity against Campylobacter jejuni S3BE8-1 mutant by agar dilution method; assay type: functional; summary of the method: as §3
# [15] = system: Campylobacter coli; test: Antimicrobial activity against Campylobacter coli RN14BE4-2 mutant by agar dilution method; assay type: functional; summary of the method: as §3
# [16] = system: Campylobacter coli; test: Antimicrobial activity against Campylobacter coli RN14BE4-2/A2074G and cmeB mutation by agar dilution method; assay type: functional; summary of the method: as §2
# [17] = system: Campylobacter coli; test: Antimicrobial activity against Campylobacter coli RN14BE4-3 mutant by agar dilution method; assay type: functional; summary of the method: as §3
# [18] = system: Campylobacter coli; test: Antimicrobial activity against Campylobacter coli RN14BE4-3 mutant with cmeB mutation by agar dilution method; assay type: functional; summary of the method: as §2
# [19] = system: Campylobacter coli; test: Antimicrobial activity against Campylobacter coli RN14BE8-1 mutant by agar dilution method; assay type: functional; summary of the method: as §3
# [20] = system: Campylobacter coli; test: Antimicrobial activity against Campylobacter coli RN14BE8-2 mutant by agar dilution method; assay type: functional; summary of the method: as §3
# [21] = system: Campylobacter coli; test: Antimicrobial activity against Campylobacter coli RN14BE8-3 mutant by agar dilution method; assay type: functional; summary of the method: as §3
# [22] = system: Campylobacter coli; test: Antimicrobial activity against Campylobacter coli MR32DE4-1 mutant by agar dilution method; assay type: functional; summary of the method: as §3
# [23] = system: Campylobacter jejuni; test: Antimicrobial activity against Campylobacter jejuni 700819 mutant 3 with cmeB mutation by agar dilution method; assay type: functional; summary of the method: as §2
# [24] = system: Campylobacter jejuni; test: Antimicrobial activity against Campylobacter jejuni 700819 mutant 4 by agar dilution method; assay type: functional; summary of the method: as §3
# [25] = system: Campylobacter jejuni; test: Antimicrobial activity against Campylobacter jejuni 700819 mutant 4/A2074G and cmeB mutation by agar dilution method; assay type: functional; summary of the method: as §2
# [26] = system: Campylobacter jejuni; test: Antimicrobial activity against Campylobacter jejuni 700819 mutant 5 by agar dilution method; assay type: functional; summary of the method: as §3
# [27] = system: Campylobacter jejuni; test: Antimicrobial activity against Campylobacter jejuni 700819 mutant 5/A2074G and cmeB mutation by agar dilution method; assay type: functional; summary of the method: as §2
# [28] = system: Campylobacter jejuni; test: Antimicrobial activity against Campylobacter jejuni 700819 mutant 6 by agar dilution method; assay type: functional; summary of the method: as §3
# [29] = system: Campylobacter jejuni; test: Antimicrobial activity against Campylobacter jejuni 700819 mutant 6/A2074G and cmeB mutation by agar dilution method; assay type: functional; summary of the method: as §2
# [30] = system: Campylobacter jejuni; test: Antimicrobial activity against Campylobacter jejuni 700819 mutant 7 by agar dilution method; assay type: functional; summary of the method: as §3
# [31] = system: Campylobacter jejuni; test: Antimicrobial activity against Campylobacter jejuni 700819 mutant 7 with cmeB mutation by agar dilution method; assay type: functional; summary of the method: as §2
# [32] = system: Campylobacter jejuni; test: Antimicrobial activity against Campylobacter jejuni 700819 mutant 8 by agar dilution method; assay type: functional; summary of the method: as §3
# [33] = system: Campylobacter jejuni; test: Antimicrobial activity against Campylobacter jejuni 700819 mutant 8 with cmeB mutation by agar dilution method; assay type: functional; summary of the method: as §2
# [34] = system: Campylobacter jejuni; test: Antimicrobial activity against Campylobacter jejuni 700819 mutant 9 by agar dilution method; assay type: functional; summary of the method: as §3
# [35] = system: Campylobacter jejuni; test: Antimicrobial activity against Campylobacter jejuni 700819 mutant 9 with cmeB mutation by agar dilution method; assay type: functional; summary of the method: as §2
# [36] = system: Campylobacter jejuni; test: Antimicrobial activity against Campylobacter jejuni 700819 mutant 10 by agar dilution method; assay type: functional; summary of the method: as §3
# [37] = system: Campylobacter jejuni; test: Antimicrobial activity against Campylobacter jejuni 700819 mutant 10 with cmeB mutation by agar dilution method; assay type: functional; summary of the method: as §2
# [38] = system: Campylobacter jejuni; test: Antimicrobial activity against Campylobacter jejuni 700819 mutant 11 by agar dilution method; assay type: functional; summary of the method: as §3
# [39] = system: Campylobacter jejuni; test: Antimicrobial activity against Campylobacter jejuni 700819 mutant 11 with cmeB mutation by agar dilution method; assay type: functional; summary of the method: as §2
# [40] = system: Campylobacter jejuni; test: Antimicrobial activity against Campylobacter jejuni 700819 mutant 12 by agar dilution method; assay type: functional; summary of the method: as §3
# [41] = system: Campylobacter jejuni; test: Antimicrobial activity against Campylobacter jejuni 700819 mutant 12 with cmeB mutation by agar dilution method; assay type: functional; summary of the method: as §2
# [42] = system: Campylobacter coli; test: Antimicrobial activity against Campylobacter coli AW-ll-35/AW-ll-37 mutant in chickens assessed as reduction in colonization; assay type: functional, organism-based
# Summary of the method: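 Campylobacter-free broiler chickens were orally dosed with a mixed C. coli AW-II-35 + AW-II-37 culture (10⁷ CFU/bird). Five days later one group received tylosin in drinking water (0.53 g/liter, about 110 mg/kg/day) for 3 days; a parallel group was left untreated. Cloacal swabs were serially plated on selective MH, counted after 48 h at 42°C, and compared by t test on log₁₀ CFU/g feces (P<0.01).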
# [43] = system: Campylobacter jejuni; test: Effect on Campylobacter jejuni 700819 mutant colonization at 8 ug/ml; assay type: functional, organism-based
# Summary of the method: (§4)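 Chickens colonized with C. jejuni were sampled by cloacal swabs. Serial dilutions were plated on selective MH agar with and without 8 μg/ml Ery and counted after 48 h at 42°C under microaerobic conditions, giving the Ery-nonsusceptible fraction per bird. Detection limit was about 100 CFU/g feces.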
# [44] = system: Campylobacter coli; test: Antimicrobial activity against Campylobacter coli AW-II-37 by agar dilution method; assay type: functional; summary of the method: as §3
# [45] = system: Campylobacter coli; test: Antimicrobial activity against Campylobacter coli MR32DE8-1 mutant by agar dilution method; assay type: functional; summary of the method: as §3
# [46] = system: Campylobacter jejuni; test: Antimicrobial activity against Campylobacter jejuni 700819 mutant 1 by agar dilution method; assay type: functional; summary of the method: as §3
# [47] = system: Campylobacter jejuni; test: Antimicrobial activity against Campylobacter jejuni 700819 mutant 1 with cmeB mutation by agar dilution method; assay type: functional; summary of the method: as §2
# [48] = system: Campylobacter jejuni; test: Antimicrobial activity against Campylobacter jejuni 700819 mutant 2 by agar dilution method; assay type: functional; summary of the method: as §3
# [49] = system: Campylobacter jejuni; test: Antimicrobial activity against Campylobacter jejuni 700819 mutant 2 with cmeB mutation by agar dilution method; assay type: functional; summary of the method: as §2
# [50] = system: Campylobacter jejuni; test: Antimicrobial activity against Campylobacter jejuni 700819 mutant 3 by agar dilution method; assay type: functional; summary of the method: as §3
# [51] = system: Campylobacter jejuni; test: Effect on Campylobacter jejuni S3B mutant colonization at 8 ug/ml; assay type: functional, organism-based; summary of the method: as §4
structure (smiles),measurement,setting,value
CC[C@H]1OC(=O)[C@H](C)[C@@H](O[C@H]2C[C@@](C)(OC)[C@@H](O)[C@H](C)O2)[C@H](C)[C@@H](O[C@@H]2O[C@H](C)C[C@H](N(C)C)[C@H]2O)[C@](C)(O)C[C@@H](C)C(=O)[C@H](C)[C@@H](O)[C@]1(C)O [ERYTHROMYCIN],MIC,[1],2 µg/mL
same,MIC,[2],0.125 µg/mL
same,MIC,[3],2 µg/mL
same,MIC,[4],1 µg/mL
same,MIC,[5],2 µg/mL
same,MIC,[6],0.125 µg/mL
same,MIC,[7],2 µg/mL
same,MIC,[8],0.125 µg/mL
same,MIC,[9],256 µg/mL
same,MIC,[10],0.125 µg/mL
same,MIC,[11],32 µg/mL
same,MIC,[12],32 µg/mL
same,MIC,[13],128 µg/mL
same,MIC,[14],256 µg/mL
same,MIC,[15],8 µg/mL
same,MIC,[16],0.125 µg/mL
same,MIC,[17],32 µg/mL
same,MIC,[18],0.125 µg/mL
same,MIC,[19],32 µg/mL
same,MIC,[20],32 µg/mL
same,MIC,[21],32 µg/mL
same,MIC,[22],8 µg/mL
same,MIC,[23],0.25 µg/mL
same,MIC,[24],> 512 µg/mL
same,MIC,[25],32 µg/mL
same,MIC,[26],> 512 µg/mL
same,MIC,[27],32 µg/mL
same,MIC,[28],> 512 µg/mL
same,MIC,[29],32 µg/mL
same,MIC,[30],8 µg/mL
same,MIC,[31],0.25 µg/mL
same,MIC,[32],16 µg/mL
same,MIC,[33],0.25 µg/mL
same,MIC,[34],32 µg/mL
same,MIC,[35],0.25 µg/mL
same,MIC,[36],8 µg/mL
same,MIC,[37],0.125 µg/mL
same,MIC,[38],8 µg/mL
same,MIC,[39],0.25 µg/mL
same,MIC,[40],8 µg/mL
same,MIC,[41],0.25 µg/mL
same,Activity,[42],Active
same,Activity,[43],Active
same,MIC,[44],0.125 µg/mL
same,MIC,[45],32 µg/mL
same,MIC,[46],8 µg/mL
same,MIC,[47],0.25 µg/mL
same,MIC,[48],8 µg/mL
same,MIC,[49],0.125 µg/mL
same,MIC,[50],32 µg/mL
same,Activity,[51],Active
